Columns and labels:
Format in all cases: biochemical
hNAPE-PLD = hNAPE-PLD (Homo sapiens, UniProt Q6IQ20); assay: NAPE-PLD surrogate substrate; conditions: 10 μM
mFAAH = target: T1, mFAAH (Mus musculus, UniProt O08914); assay: gel-based ABPP, mouse brain membrane proteome; conditions: 10 μM
T1 sequence (O08914 1-579): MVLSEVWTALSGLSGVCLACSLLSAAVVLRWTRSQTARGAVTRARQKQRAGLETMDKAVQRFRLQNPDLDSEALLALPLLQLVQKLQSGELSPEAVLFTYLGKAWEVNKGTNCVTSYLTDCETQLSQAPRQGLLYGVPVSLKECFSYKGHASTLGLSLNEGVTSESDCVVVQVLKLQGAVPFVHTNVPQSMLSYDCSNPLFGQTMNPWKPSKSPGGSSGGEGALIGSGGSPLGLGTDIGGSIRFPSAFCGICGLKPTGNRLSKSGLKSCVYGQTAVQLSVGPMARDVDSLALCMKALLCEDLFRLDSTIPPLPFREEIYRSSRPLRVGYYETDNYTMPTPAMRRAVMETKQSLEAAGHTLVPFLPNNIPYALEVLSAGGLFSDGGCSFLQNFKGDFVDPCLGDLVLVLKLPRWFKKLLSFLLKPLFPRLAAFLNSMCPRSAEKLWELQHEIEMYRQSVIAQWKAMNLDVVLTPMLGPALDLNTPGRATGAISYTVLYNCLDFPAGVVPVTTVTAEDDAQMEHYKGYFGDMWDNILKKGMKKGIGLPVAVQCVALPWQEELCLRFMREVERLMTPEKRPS
Outline: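 Mouse brain was dounce-homogenized in 20 mM HEPES pH 7.2 with DTT, MgCl2 and benzonase. The membrane pellet from ultracentrifugation (100,000g, 45 min, 4 °C) was used at 2 μg/μL. It was preincubated with test compound in DMSO (30 min, rt), then labeled with MB064 (250 nM) or FP-TAMRA (500 nM) for 15 min at rt. Samples ran on 10% SDS-PAGE; fluorescence was normalized to Coomassie staining.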

hMAGL = target: T2, hMAGL (Homo sapiens, UniProt Q99685); assay: natural substrate-based fluorescence assay MAGL; conditions: 10 μM
T2 sequence (Q99685 1-303): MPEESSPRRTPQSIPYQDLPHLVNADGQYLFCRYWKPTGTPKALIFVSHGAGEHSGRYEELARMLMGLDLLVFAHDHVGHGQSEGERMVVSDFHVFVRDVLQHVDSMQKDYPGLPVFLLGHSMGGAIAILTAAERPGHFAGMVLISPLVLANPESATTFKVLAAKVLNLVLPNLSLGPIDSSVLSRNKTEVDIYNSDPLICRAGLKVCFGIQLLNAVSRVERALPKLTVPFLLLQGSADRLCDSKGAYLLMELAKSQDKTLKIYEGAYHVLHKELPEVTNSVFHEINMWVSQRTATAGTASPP

hPLA2G4E = target: T3, hPLA2G4E (Homo sapiens, UniProt Q3MJ16); assay: gel-based ABPP with FP-TAMRA, hPLA2G4E-overexpressing membrane lysate; conditions: 10 μM
T3 sequence (Q3MJ16 1-868): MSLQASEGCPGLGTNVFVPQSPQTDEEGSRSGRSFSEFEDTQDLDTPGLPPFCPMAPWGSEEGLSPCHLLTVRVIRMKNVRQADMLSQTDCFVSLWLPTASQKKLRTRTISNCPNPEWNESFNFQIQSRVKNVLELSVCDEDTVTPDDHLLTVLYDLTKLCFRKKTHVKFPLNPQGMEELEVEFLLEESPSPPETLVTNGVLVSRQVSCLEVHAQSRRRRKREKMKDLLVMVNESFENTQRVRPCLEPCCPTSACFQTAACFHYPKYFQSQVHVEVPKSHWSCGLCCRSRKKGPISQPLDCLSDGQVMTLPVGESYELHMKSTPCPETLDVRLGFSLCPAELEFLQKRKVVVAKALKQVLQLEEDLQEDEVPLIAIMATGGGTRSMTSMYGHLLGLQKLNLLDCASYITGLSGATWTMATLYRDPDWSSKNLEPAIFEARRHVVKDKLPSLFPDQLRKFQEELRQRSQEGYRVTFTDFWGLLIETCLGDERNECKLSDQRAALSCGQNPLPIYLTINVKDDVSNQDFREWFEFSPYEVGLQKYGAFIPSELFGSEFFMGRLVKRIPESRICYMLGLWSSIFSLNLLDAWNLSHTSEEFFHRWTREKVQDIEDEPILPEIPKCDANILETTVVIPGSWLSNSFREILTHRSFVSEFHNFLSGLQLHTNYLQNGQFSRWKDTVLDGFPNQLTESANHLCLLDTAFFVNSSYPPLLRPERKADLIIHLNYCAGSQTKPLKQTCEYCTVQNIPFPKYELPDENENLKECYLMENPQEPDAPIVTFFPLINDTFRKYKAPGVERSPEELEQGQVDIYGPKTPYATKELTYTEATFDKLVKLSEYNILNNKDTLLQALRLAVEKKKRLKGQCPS
Outline: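 Membrane lysate from hPLA2G4E-overexpressing cells (1 μg/μL) was preincubated with test compound in DMSO (30 min, rt), then labeled with FP-TAMRA (50 nM, 5 min, rt). Proteins were denatured in Laemmli buffer and resolved on 8% acrylamide SDS-PAGE. In-gel fluorescence was normalized to Coomassie staining.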

PLAAT4 = target: T4, PLAAT4 (Homo sapiens, UniProt Q9UL19)
T4 sequence (Q9UL19 1-164): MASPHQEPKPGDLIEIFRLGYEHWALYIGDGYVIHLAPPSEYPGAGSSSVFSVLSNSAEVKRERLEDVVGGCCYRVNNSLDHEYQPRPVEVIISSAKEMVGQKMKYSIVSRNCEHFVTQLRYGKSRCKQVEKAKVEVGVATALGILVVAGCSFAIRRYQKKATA
Outline: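 Human PLAAT cDNA (C-terminal FLAG, pcDNA3.1) was PEI-transfected into HEK293T; cytosol came from a 100,000g spin. Cytosol was preincubated with test compound (30 min, rt), then MB064 (20 min, rt). Conditions: PLAAT2 0.25 μg/μL, 250 nM; PLAAT3 0.5 μg/μL, 250 nM; PLAAT4/5 1 μg/μL, 500 nM. In-gel fluorescence was normalized to Coomassie, in triplicate. Single-concentration screen or IC50 from dose–response curves.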

hNAPE-PLD, sequence (Q6IQ20 whole entry): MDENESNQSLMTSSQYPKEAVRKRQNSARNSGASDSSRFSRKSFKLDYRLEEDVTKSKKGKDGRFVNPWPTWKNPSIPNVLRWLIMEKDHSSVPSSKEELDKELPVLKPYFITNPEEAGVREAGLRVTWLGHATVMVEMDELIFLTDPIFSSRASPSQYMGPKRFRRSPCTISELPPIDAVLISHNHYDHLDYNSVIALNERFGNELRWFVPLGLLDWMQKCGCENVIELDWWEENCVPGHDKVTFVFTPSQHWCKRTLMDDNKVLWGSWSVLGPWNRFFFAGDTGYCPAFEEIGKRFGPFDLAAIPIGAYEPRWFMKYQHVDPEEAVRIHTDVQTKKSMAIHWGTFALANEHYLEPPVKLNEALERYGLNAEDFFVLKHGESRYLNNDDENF

## O=C(CCCc1ccccc1)C(=O)NCCc1ccc(Oc2ccccc2)cc1 [Compound 51, 2-Oxo-N-(4-phenoxyphenethyl)-5-phenylpentanamide]
hNAPE-PLD
  inhibition of NAPE-PLD (in words): not inhibited
mFAAH
  inhibition of FAAH (in words): not inhibited
hMAGL
  inhibition of MAGL (in words): not inhibited
hPLA2G4E
  inhibition of PLA2G4E (in words): not inhibited
PLAAT4
  increase in activity/potency for PLAAT4 compared to 25: 10 fold

From PMC7498158 (Journal of Medicinal Chemistry, 2020)
